PMI act hi M6P – activators of human phosphomannose isomerase at near-saturating mannose 6-phosphate | coupled PMI enzyme assay, resazurin fluorescence, 20 min; stronger effect = higher value; 1 = untreated enzyme, 0 = substrate-free blank | AID 1216 | P34949 | activation factor at 20 µM | hit rate 0.34% among 190,000;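 active = activation factor of 2 or more at 20 µM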
Target sequence (P34949 whole entry, looked up): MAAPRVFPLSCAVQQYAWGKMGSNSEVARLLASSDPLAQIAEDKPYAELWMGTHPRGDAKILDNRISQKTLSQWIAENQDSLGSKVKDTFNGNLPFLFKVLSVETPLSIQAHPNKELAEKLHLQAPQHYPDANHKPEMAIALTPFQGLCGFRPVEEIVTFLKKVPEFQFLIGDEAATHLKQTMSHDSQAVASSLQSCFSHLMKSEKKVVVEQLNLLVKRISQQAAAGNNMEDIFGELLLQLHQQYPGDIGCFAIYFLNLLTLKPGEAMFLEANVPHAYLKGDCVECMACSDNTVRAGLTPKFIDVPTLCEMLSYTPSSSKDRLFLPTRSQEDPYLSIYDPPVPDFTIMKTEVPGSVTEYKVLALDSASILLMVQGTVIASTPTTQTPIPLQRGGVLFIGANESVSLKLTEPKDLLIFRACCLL
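Material: human phosphomannose isomerase with PGI, G6PDH, diaphorase coupling enzymes. Quantity: 15 ng/mL PMI. Medium: HEPES pH 7.4 buffer with MgCl2 and Tween-20. Reagent: Near-saturating mannose-6-phosphate, 1.0 mM. Compound: 20 µM single dose. Times: enzyme reaction with compound 20 min at room temperature. Detection: resorufin fluorescence at Ex 544/Em 590 nm.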
PMI act – activators of human phosphomannose isomerase; hit rate 0.005% among 190,000; activation factor at 20 µM; purified human PMI, coupled resazurin fluorescence, 20 min; stronger effect = higher value; 1 = vehicle control, 0 substrate-free wells; AID 1214;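 active = activation factor of 2 or more at 20 µM, relative to plate controls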
WT yeast gro inh – growth inhibition of WT yeast, mitochondrial fusion screen; mitochondrial fusion phenotypic screen, WT strain; inhibition, % at 10 µM; hit rate 2.1% among 190,000; AID 1362; in the data active = inhibition above about 58%; tested in S. cerevisiae
L major viab – Leishmania major promastigote growth inhibition | Leishmania major promastigotes, resazurin fluorescence viability | inhibition, % at 10 µM | hit rate 9% among 200,000; in the data active = inhibition above about 50%;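 also: promastigotes grown with compound for 44 hours at 28 °C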
Diaph act CS – counter-screen for diaphorase-based assays: diaphorase activators and chemical reducers. Diaphorase/resazurin coupled assay, resorufin fluorescence, 16 min; stronger effect = higher value; 1 = vehicle wells, 0 = NADH-free wells. activation factor at 20 µM. hit rate 0.005% among 190,000. AID 1229;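 active = diaphorase activity raised at least twofold by the compound at 20 µM; inactive = activation factor below 2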
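System – purified diaphorase enzyme from Clostridium kluyveri · Input – enzyme 0.07 U/mL final · Also added – final NADH 0.114 mM, resazurin 0.1 mM · Measured by – fluorescence of resorufin, 544 nm excitation, 590 nm emission · Timing – 16 min enzyme reaction, ambient temperature · Measure – resorufin increase flagging diaphorase activators or reducers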
L major 1uM – L. major promastigote growth inhibition, 1 uM repeat. shares compounds with L major viab. resazurin fluorescence, 48 h. inhibition, % at 1 µM. hit rate 13% among 1,100. AID 1258;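 active = inhibition above about 50% in both repeat tests, limit read from the data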
The depositor's hits bear a star; · = not tested or not shown. Rows were chosen to be rich in hits. Some 10% of all compounds tested hit in one or more screens of this group.

SMILES | PMI act hi M6P | PMI act | WT yeast gro inh | L major viab | Diaph act CS | L major 1uM
Cc1sc2nc(C(C)Nc3ccccc3N3CCOCC3)[nH]c(=O)c2c1C (stereo not given) | 0.7 | 1 | 19.4 | 29.8 | 0.7 | ·
CN(c1ccccc1)S(=O)(=O)c1cc(C(=O)N2CCN(c3ccccn3)CC2)ccc1Cl | 0.9 | 0.9 | -11.2 | 90.5* | 0.9 | -0.5
NC(=O)NCc1cccs1 | 1.1 | 1.1 | 3.6 | -1.3 | 1 | ·
CCOC(=O)c1ccc(N2C(=O)c3n[nH]c(-c4ccco4)c3C2c2cccc([N+](=O)[O-])c2)cc1 (stereo not given) | 0.9 | 0.8 | 27.9 | 96.5* | 0.8 | -5.1
CC(=O)N1CCN(c2cc(N3CCCC3)c(F)cc2[N+](=O)[O-])CC1 | 0.9 | 0.9 | 12.4 | 2.1 | 0.9 | ·
Clc1ccc(-c2nnc(-c3ccc(Br)cc3)c(N3CCSCC3)n2)cc1 | 1 | 1 | 13.2 | 26.9 | 1 | ·
C=C(C)C1Cc2c(C)nn(-c3cccc4ccccc34)c2C1 (stereo not given) | 1 | 1 | 85.7* | 61.3* | 0.9 | -29.4
C=CCn1cccc(/C=C/C(=O)c2ccc(C(C)(C)C)cc2)c1=S | 1.4 | 1.3 | 49.8 | 100.3* | 0.9 | 65.5*
CC12COC3(C(=O)Nc4ccc(F)cc4)CC1CCC32C (stereo not given) | 1 | 0.8 | -12.0 | -8.0 | 0.8 | ·
OC1CCN(c2cc(-c3ccccc3)nc3cc(-c4ccc(F)cc4)nn23)CC1 | 0.9 | 0.9 | -15.6 | 19.4 | 0.7 | ·
C(=C/c1nccc2c1[nH]c1ccccc12)/c1ccc2c(c1)OCO2 | 1 | 1 | 88.7 | 95.9* | 1.1 | 5.5
O=C(/C=C1\NC2(CCCC2)Cc2ccccc21)N1CCOCC1 | 1.3 | 1.1 | 8.2 | 87.6* | 0.8 | -2.4
CC1(C)Cc2c(C#N)c(N3CCN(C(=O)c4ccco4)CC3)nc(-c3ccco3)c2CS1 | 0.8 | 0.9 | 16.0 | 18.8 | 0.8 | ·
O=C(NCc1ccccn1)c1ccc(CNS(=O)(=O)c2ccc(F)cc2)cc1 | 1.1 | 1 | -8.2 | -3.3 | 0.9 | ·
CCc1ccc(OCCOCC(O)CN(CCO)CCO)cc1 (stereo not given) | 1.1 | 1 | 4.7 | -6.4 | 0.9 | ·
O=C1CCCc2c1cc(-c1ccccc1)n2-c1ccc(O)cc1 | 1 | 1 | -11.6 | 53.3* | 0.8 | -21.8
COc1ccccc1CNC(=O)/C=C/c1ccc(S(=O)(=O)NCc2ccco2)cc1 | 1 | 1 | -4.1 | 10.0 | 0.9 | ·
C=CCn1c(SCC(=O)N2CCc3ccccc3C2)nc2sc(C)c(C)c2c1=O | 0.9 | 0.9 | 15.8 | 3.5 | 0.8 | ·
O=S(=O)(CCSc1nc2ccccc2s1)c1nc2ccccc2s1 | 1 | 0.9 | 35.2 | 100.5* | 0.9 | 53.8*
C=CCn1c(COc2cc(C)ccc2C(C)C)nnc1SCC(=O)c1c(N)n(C)c(=O)n(C)c1=O | 1 | 1 | -2.8 | -0.3 | 0.9 | ·
CCCCCCCCCCCCCCCCn1cc[n+](C)c1 | 1.1 | 1.1 | 96.5 | 100.5* | 3.2* | 98.6*
O=C(Nc1ccccc1-c1nc2ccccc2s1)c1cccnc1 | 1 | 0.9 | -7.0 | 94.6* | 1 | 6.0
c1ccc(-c2csc(-n3cccn3)n2)cc1 | 1 | 1 | -0.2 | -1.3 | 0.9 | ·
Cc1ccc(NC(=O)COC(=O)C2CC2)c(Br)c1 | 1.1 | 1.1 | 11.7 | -6.3 | 0.9 | ·
CCOC(=O)c1cc(-c2ccc(OC)cc2)nc2c1c(C)nn2CCC#N | 1 | 1 | 0.2 | 5.9 | 1 | ·
SMILES | PMI act hi M6P | PMI act | WT yeast gro inh | L major viab | Diaph act CS | L major 1uM
CCN(CC)c1ccc(CN2CCCCCC2)cc1 | 0.9 | 1 | 10.2 | 89.8* | 1 | 27.7
COc1cc(CN2CCN(S(=O)(=O)c3ccc(NC(C)=O)cc3)CC2)cc(OC)c1O | 0.5 | 0.8 | -19.6 | -6.4 | 0.6 | ·
N#Cc1ccc(-c2csc(NC3=NCCCCC3)n2)cc1 | 1 | 0.9 | -5.4 | 87.1* | 0.8 | -5.2
COc1ccc(-c2cc(Nc3ccccc3NC(=O)C(F)(F)F)n(CCC#N)n2)cc1 | 1 | 1 | -14.7 | 62.6* | 1.1 | -13.9
Cc1cc(C)c(C(=O)CSC2=NC(N)=C(C#N)C3(CCCCC3)C2C(N)=O)cc1C (stereo not given) | 1 | 1 | 3.4 | 63.8* | 0.9 | -15.1
Cc1cccc(-n2c3nc(=O)[nH]c(=O)c-3cc3cc([N+](=O)[O-])ccc32)c1 | 1.1 | 1.2 | -1.0 | 95.4* | 0.5 | 14.7

Source: PubChem
